Results from different studies.
Observed: cell growth or viability

| SMILES | cell line | method | tested at | time | notes | endpoint | result |
| --- | --- | --- | --- | --- | --- | --- | --- |
| N.N.[Cl][Pt][Cl] | MDA-MB-468 | MTT |  | 48 h | dark | IC50 | 6.97 µM |
| N.N.[Cl][Pt][Cl] | BEAS-2B | MTT |  | 24 h |  | IC50 | > 100 µM |
| N.N.[Cl][Pt][Cl] | HBL1 | ATP luminescence |  | 72 h |  | IC50 | 1.31 µM |
| O=C(CCCCCCNC(=O)c1cnc(N(c2ccccc2)c2ccccc2)nc1)NO | MV4-11 | ATP luminescence |  | 72 h |  | EC50 | 0.713 µM |
| COc1c(C)c2c(c(O)c1C/C=C(\C)CCC(=O)O)C(=O)OC2 | MDA-MB-468 |  |  |  |  | IC50 | 0.417 µM |
| N.N.[Cl][Pt][Cl] | MDA-MB-468 | MTT |  | 48 h |  | IC50 | 5 µM |
| Cn1cc2cc(C(F)(F)c3nnc4ccc(-c5cnn(C6CC6)c5)nn34)c(F)cc2n1 | KATO III | CCK-8 |  | 72 h |  | IC50 | > 1 µM |
| CN(C)c1ccc(C(=O)NCCCCCCC(=O)NO)cc1 | HBL1 | ATP luminescence | 0.1 µM | 5 days |  | viability | 125% |
